# A selection: hits, their analogues and other compounds. The true share with any hit is near 27%.
# CYP2C19 act – increases human CYP2C19 enzyme activity | activation factor at 5 µM | P33261 | recombinant CYP2C19, luciferin-H EGE luminescence; hits give high values; 0 = fully inhibited enzyme, 1 = untreated enzyme | 96,000 tested, under 10 active;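 active = activation factor of at least 2 at 5 µM in the primary screen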
# CYP2C9 act – activators of human CYP2C9. hit rate 1.4% among 96,000. recombinant CYP2C9, luciferin-H conversion, luminescence; hits give high values; factor 1 = untreated enzyme, 0 = blocked. AID 1024. P11712. activation factor at 5 µM;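 active = activation factor of 2 or more for CYP2C9 at a 5 µM dose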
# HIV Rev-RRE inh – inhibitors of HIV-1 Rev-RRE RNA interaction; Rev peptide-RRE RNA binding, FRET; hit rate 0.79% among 97,000; P05866; inhibition, % at 8 µM;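 active = inhibition above the screen-wide mean plus 3 SD, cut at about 35% in these data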
# Target sequence (P05866 whole entry, looked up): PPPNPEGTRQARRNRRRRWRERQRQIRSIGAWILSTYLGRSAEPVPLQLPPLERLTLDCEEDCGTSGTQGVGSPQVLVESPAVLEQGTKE
#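 Assay system: Rev peptide and RRE RNA, both fluorescently labelled; times: 5 min preincubation and 15 min binding, 25 °C; detection: FRET, ex 480 nm, em 540 and 671 nm; read-out basis: % inhibition from 671/540 nm acceptor-to-donor ratio, scaled between controls; benchmarks: DMSO low control, neomycin B high control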
# CYP2C9 inh – blocks human cytochrome P450 2C9. hit rate 20% among 96,000. CYP2C9 Supersomes, luciferin-H conversion, luminescence. inhibition, % at 5 µM. AID 777. P11712;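 active = blocking of liver enzyme CYP2C9 beyond about 50% at 5 µM, limit read from the data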
# Cav3 T inh – inhibitors of human Cav3.2 T-type calcium channel | B-score at 10 µM | hit rate 4% among 100,000 | O95180 | Cav3.2-expressing cells, Fluo-4 calcium fluorescence FDSS; hits give low values | AID 449739;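 active = single-dose well whose peak fluorescence ratio is a statistical outlier from its plate by either plate-standardised score or position-corrected B-score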
# CYP2C19 inh – human CYP2C19 inhibition; P33261; CYP2C19 Supersomes, luciferin-H EGE luminescence, 30 min; inhibition, % at 5 µM; hit rate 21% among 96,000;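 active = CYP2C19 inhibition above a set limit at 5 µM in the primary screen, cut at about 50% in these data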
# Numbers stand for hits; - = inactive; . = no result given.
SMILES,CYP2C19 act,CYP2C9 act,HIV Rev-RRE inh,CYP2C9 inh,Cav3 T inh,CYP2C19 inh
Cc1cccc(OCCC(=O)Nc2c(C)n(C)n(-c3ccccc3)c2=O)c1,-,-,-,-,-,-
CCOC(=O)N1CCN(C(=O)CSCc2ccc(C)cc2)CC1,-,-,-,-,-,-
CCC(Cc1ccccc1)NC(=O)CCn1cccc1 (configuration not stated),-,-,-,66.3,-,65.7
COc1cccc(N2CCN(Cc3nc4ccccc4c(=O)[nH]3)CC2)c1,-,-,-,-,.,-
Clc1ccc2c(c1)-c1nnc(Br)n1-c1ccccc1S2,.,.,-,.,-3.9,.
CCc1ccc(Nc2ncc3c(n2)CC(c2ccc(OC)cc2)CC3=O)cc1 (configuration not stated),-,-,-,79,-,-
CCCc1ccc(Oc2cn[nH]c2-c2ccc(O)cc2O)cc1,-,-,-,88.9,-,96.4
COc1ccc(-c2c(C#N)c(SCC(=O)Nc3ccccc3)nc3c2CCCC3)cc1,.,.,-,.,-,.
CCCc1nc2ccccc2c(=O)n1/N=C/c1c(C)[nH]n(-c2ccc(C)cc2)c1=O,-,-,-,67,-3.8,-
O=C(CSc1nnc2ccccn12)c1ccc(OC(F)F)cc1OC(F)F,-,-,-,-,-,76
O=C(NCc1ccco1)[C@@H]1CSC2c3ccccc3C(=O)N21 (some centres not stated),-,-,-,-,-,57
CS(=O)(=O)Nc1ccccc1C(=O)Nc1cc(Cl)cc(Cl)c1,-,-,-,-,-,-
Cc1c(NS(=O)(=O)CC23CCC(CC2=O)C3(C)C)c(=O)n(-c2ccccc2)n1C (configuration not stated),-,-,-,-,-,54.6
O=C1c2ccccc2C(=O)N1Cc1ccco1,-,-,-,-,-,-
OC12CCCCC1C(c1ccc3c(c1)OCO3)N(Cc1ccccc1F)CC2 (configuration not stated),-,-,-,95,.,98
CCCCCn1c(=O)[nH]c2cc(C(=O)NCc3ccc4c(c3)OCO4)ccc2c1=O,-,-,-,-,-,-
CC(=O)c1c(C(C)=O)c(C)n(-c2ccc(N)cc2)c1C,-,-,-,-,.,-
COc1ccc(OC)c(S(=O)(=O)n2cnc3cc(C)c(C)cc32)c1,-,-,-,86.8,-,97.5
c1ccc(-c2nn3c(C4COc5ccccc5O4)nnc3s2)cc1 (configuration not stated),.,.,-,.,.,.
CCNC(=O)CN(c1ccc(Cl)cc1)S(=O)(=O)c1ccccc1,-,-,-,63,-,96
COC(=O)c1sccc1NC(=O)CSc1ccccc1NS(=O)(=O)c1ccc(Cl)cc1,-,-,-,84,-6,59
CCOc1ccc(C(=O)Nc2ccc(N3CCN(C)CC3)cc2)cc1Br,-,-,-,-,.,-
COc1ccccc1NC(=O)CN1CCC(n2c(C)nc3cc(F)ccc32)CC1,-,-,-,-,-,-
CCCCSCCCNC(=O)CS(=O)Cc1nc(-c2cccc(C)c2)oc1C (configuration not stated),-,-,-,78,-,85
Cc1c(C(=O)O)oc2ccc(S(=O)(=O)NCc3ccc4c(c3)OCO4)cc12,-,-,-,-,.,-
SMILES,CYP2C19 act,CYP2C9 act,HIV Rev-RRE inh,CYP2C9 inh,Cav3 T inh,CYP2C19 inh
CCOC(=O)N1CCC(N(CCCOC)C(=O)Nc2cccc(OC)c2)CC1,-,-,-,-,-,-
COC(=O)c1ccc(C(=O)Nc2cc(Cl)ccc2Cl)cc1NC(=O)c1ccc(N(C)C)cc1,-,-,.,-,-,-
O=C(NCc1ccco1)c1cc2nc(-c3ccc4c(c3)OCO4)cc(C(F)(F)F)n2n1,-,-,-,83,-,77
CN1C=CC=C/C1=C1\SC(=S)N(C2CCCCC2)C1=O,-,-,-,-,-,58
O=S(=O)(Cc1ccccc1)N1CCCCCC1,-,-,-,-,-,66
COC(=O)CCCC1=CC2=C(c3ccccc3)C(=O)C(C)(OC(=O)C3CCCC3)C(=O)C2=CN1CCc1c[nH]c2ccccc12 (configuration not stated),.,.,.,.,-,.
O=C1c2ccsc2SCCN1Cc1ccc(Cl)cc1Cl,-,-,-,-,-4.6,53
O=C(C1CC1)N1CCN=C1SCc1ccccc1Cl,-,-,-,-,-,98
Nc1nnnn1/N=C/c1ccc(O)cc1,-,-,-,84,-,68
CC(C)c1nc(SCC(=O)N2CCCc3ccccc32)c2c(=O)n(C)c(=O)n(C)c2n1,-,-,-,-,-,-
NCCCCc1cn(CC(=O)N2CCNCC2)nn1,.,.,.,.,-,.
Clc1ccccc1-c1nnc2sc(-c3cccs3)nn12,-,-,.,61,-,-

# Assay outcomes: PubChem, several laboratories
